# Calls of active or inactive are those of the source.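 How the source made its calls, unless noted: active means current rise at least 3 SD above the untreated control mean in each of two repeat wells; inactive means the rest.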
# Key:
# [1] = thallium flux activation in parental CHO cells, counter-screen for KCNQ1 potentiator project (AID 493006;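 active means duplicate-averaged activation above buffer control mean plus 5 SD of those controls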;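 on activation: fluorescence ratio of max minus min over baseline after K+ and Tl+ depolarization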); details: parental CHO-K1 cells, FluxOR thallium flux, at 10 µM; hits give high values
# Outline: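 Material: untransfected host CHO-K1 cells with FluxOR thallium dye. Timing: overnight 37 °C plating, 90 min RT dye, 20 min compound. Detection: kinetic FluxOR fluorescence, 10 s baseline, 110 s after stimulus. Read-out basis: max-minus-min fluorescence over baseline, percent of buffer-to-R-L3 span. Replicates: duplicate wells per compound, percent values averaged.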
# [2] = target: Potassium voltage-gated channel subfamily KQT member 1 (Homo sapiens) (UniProt P51787); assay: KCNQ1 potassium channel potentiators, confirmation, FluxOR thallium flux, CHO cells, duplicates (AID 493007;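 active means potentiation averaged over duplicate wells exceeding buffer-only control mean by more than 3 SD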;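 on outcome: cells depolarized by a potassium plus thallium sulfate stimulus after compound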); details: KCNQ1 cell line, FluxOR thallium flux fluorescence, at 10 µM; hits give high values, % of reference activator effect, buffer zero
# Outline: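 Test system – KCNQ1-expressing CHO cell line · Incubation – FluxOR dye loading 90 min, compound exposure 20 min, room temperature · Detection – FluxOR Tl+ flux fluorescence, 10 s baseline plus 110 s recording · Controls – buffer-only wells as 0% and R-L3 activator as 100%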
# [3] = target: Potassium voltage-gated channel subfamily KQT member 2 (Rattus norvegicus) (UniProt O88943); assay: rat KCNQ2 channel potentiation, selectivity assay for KCNQ1 potentiator project, KCNQ2-CHO-K1 cells (AID 493009;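 active means mean duplicate potentiation above the buffer control mean plus 5 SD of buffer wells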;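 further: assay conditions were tuned for KCNQ1 rather than KCNQ2 modulators; signal is max minus min fluorescence divided by baseline after thallium stimulus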); details: FluxOR thallium flux fluorescence, at 10 µM; hits give high values, scaled: buffer 0, activator control 100
# [4] = target: Potassium voltage-gated channel subfamily KQT member 1 (Homo sapiens) (UniProt P51787); assay: KCNQ1 channel current potentiators, confirmation, orthogonal assay for KCNQ1 potentiator project, IonWorks patch clamp, KCNQ1-CHO cells (AID 493184); details: automated patch clamp current, at 10 µM; hits give high values;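 on current potentiation: percent change of the same well's current before compound addition so 0% = no change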
# Outline: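 Read-out: Percent current increase versus pre-compound level | Assay system: CHO cells carrying KCNQ1 | Measured by: Automated perforated-patch electrophysiology | Medium: External bath solution at pH 7.4 | Dosing: One dose, 10 µM final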
# Sequence of Potassium voltage-gated channel subfamily KQT member 1 (Homo sapiens) (P51787 whole entry, looked up): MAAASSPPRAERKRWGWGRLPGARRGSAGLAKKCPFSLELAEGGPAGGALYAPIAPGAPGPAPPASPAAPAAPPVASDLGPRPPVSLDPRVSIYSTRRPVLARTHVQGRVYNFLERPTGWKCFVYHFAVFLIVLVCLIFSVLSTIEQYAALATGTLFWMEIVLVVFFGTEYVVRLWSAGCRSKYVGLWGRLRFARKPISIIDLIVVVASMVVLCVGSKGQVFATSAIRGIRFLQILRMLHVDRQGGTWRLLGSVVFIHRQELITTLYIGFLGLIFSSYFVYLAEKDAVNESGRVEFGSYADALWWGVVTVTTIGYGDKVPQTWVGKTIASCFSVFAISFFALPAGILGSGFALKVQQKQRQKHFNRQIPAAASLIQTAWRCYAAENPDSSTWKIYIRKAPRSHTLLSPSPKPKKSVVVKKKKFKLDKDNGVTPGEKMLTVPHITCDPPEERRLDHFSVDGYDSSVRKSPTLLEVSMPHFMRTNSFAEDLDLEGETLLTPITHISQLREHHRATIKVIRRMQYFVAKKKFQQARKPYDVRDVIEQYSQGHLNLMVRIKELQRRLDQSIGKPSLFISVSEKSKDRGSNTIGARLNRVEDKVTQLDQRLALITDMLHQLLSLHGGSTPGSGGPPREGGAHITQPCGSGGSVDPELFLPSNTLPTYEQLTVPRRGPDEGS
# Sequence of Potassium voltage-gated channel subfamily KQT member 2 (Rattus norvegicus) (O88943 whole entry, looked up): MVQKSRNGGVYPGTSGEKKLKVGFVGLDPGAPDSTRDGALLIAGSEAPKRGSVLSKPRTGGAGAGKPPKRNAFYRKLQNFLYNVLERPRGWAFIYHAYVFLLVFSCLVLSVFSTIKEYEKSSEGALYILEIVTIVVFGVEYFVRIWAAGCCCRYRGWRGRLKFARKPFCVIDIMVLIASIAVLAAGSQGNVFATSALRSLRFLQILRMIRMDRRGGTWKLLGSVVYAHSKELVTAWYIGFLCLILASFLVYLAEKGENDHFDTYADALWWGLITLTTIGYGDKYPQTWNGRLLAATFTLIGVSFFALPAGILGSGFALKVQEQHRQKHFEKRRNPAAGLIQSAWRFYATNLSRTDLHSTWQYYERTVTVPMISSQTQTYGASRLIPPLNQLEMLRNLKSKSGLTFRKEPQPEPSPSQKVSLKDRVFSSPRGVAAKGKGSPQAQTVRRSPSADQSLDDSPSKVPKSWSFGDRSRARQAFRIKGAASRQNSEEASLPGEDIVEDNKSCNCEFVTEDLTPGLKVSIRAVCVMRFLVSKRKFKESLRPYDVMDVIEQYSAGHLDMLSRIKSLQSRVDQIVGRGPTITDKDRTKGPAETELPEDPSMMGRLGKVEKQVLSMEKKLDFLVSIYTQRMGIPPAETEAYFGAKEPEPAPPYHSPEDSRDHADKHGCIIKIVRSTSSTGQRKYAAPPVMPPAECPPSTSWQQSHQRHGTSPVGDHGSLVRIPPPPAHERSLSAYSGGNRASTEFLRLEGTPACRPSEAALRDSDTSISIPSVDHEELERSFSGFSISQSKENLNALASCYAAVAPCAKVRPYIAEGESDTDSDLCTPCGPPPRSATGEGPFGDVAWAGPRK
SMILES,outcome [1],outcome [2],outcome [3],outcome [4],potentiation [2],activation [1],potentiation [3],current potentiation [4]
O=Cc1ccc2noc(-c3ccc(Cl)cc3)c2c1,inactive,inactive,inactive,inactive,,,,
CC1CCCC(NC(=S)NC(=O)c2ccccc2Br)C1C (stereo not given),inactive,,inactive,inactive,29.5% (active),,,
Cc1ccc2c(c1)C1CN(C)CCC1N2C(=S)NC(=O)c1ccc(Cl)cc1Cl (stereo not given),,,,inactive,50% (active),194% (active),217% (active),
O=C(Nc1cccc(NC(=O)c2c(F)cccc2F)n1)c1c(F)cccc1F,inactive,inactive,inactive,inactive,,,,
O=C(O)C(c1ccccc1)N1C(=O)/C(=C\c2ccc(-c3ccc(Br)cc3)o2)SC1=S (stereo not given),inactive,,inactive,,17.5% (active),,,15% (active)
O=c1c2ccccc2[nH]c(=S)n1CCC1=CCCCC1,,,,inactive,46% (active),212% (active),196% (active),
Cc1ccc(NC(=O)C(=O)NNC(=O)c2cccs2)cc1,,,,inactive,88.5% (active),337% (active),326% (active),
Fc1ccc2nc(Nc3nc4c(F)cc(F)cc4s3)sc2c1,,,,inactive,74% (active),165% (active),210% (active),
CC(C)N(Cc1ccccc1)C(=S)NC(=O)C1(C)CC1(Cl)Cl (stereo not given),,,,inactive,138% (active),357% (active),354% (active),
COc1cccc(C(=O)NNC(=O)C(=O)Nc2cccc3ccccc23)c1,,,,inactive,51.5% (active),218% (active),228% (active),
O=C(NN=C1c2ccccc2-c2ccccc21)c1cccc(Br)c1,,,,inactive,42.5% (active),196% (active),154% (active),
COc1ccccc1C(=O)NNC(=O)C(=O)Nc1ccc(C)cc1,,,,inactive,182% (active),534% (active),593% (active),
Cc1nc(NCc2cccnc2)c2c3c(sc2n1)CC(C)CC3 (stereo not given),,,,inactive,118% (active),299% (active),352% (active),
COc1cccc(OCC(=O)NNC(=O)C(=O)Nc2ccc(OC)cc2OC)c1,,,,inactive,55.5% (active),172% (active),222% (active),
COc1cccc(C(=O)NNC(=O)C(=O)Nc2cccc(Cl)c2C)c1,,,,inactive,128% (active),195% (active),299% (active),
CC(C)COn1c(=S)[nH]c2ccccc2c1=O,,inactive,,inactive,,164% (active),198% (active),
CN(Cc1cn[nH]c1-c1ccc2c(c1)OCO2)C1CCOCC1,inactive,inactive,inactive,inactive,,,,
COc1ccc(Cl)cc1NC(=O)/C=C\C(=O)O,inactive,inactive,inactive,inactive,,,,
Fc1cccc(/C=N/Nc2ccc3ccccc3n2)c1,inactive,inactive,inactive,inactive,,,,
O=C1c2ccccc2C2(c3cc(C(F)(F)F)cc(C(F)(F)F)c3)NCCN12 (stereo not given),inactive,inactive,inactive,inactive,,,,

SMILES,outcome [1],outcome [2],outcome [3],outcome [4],potentiation [2],activation [1],potentiation [3],current potentiation [4]
O=C1/C(=C/c2cccc(F)c2)SC(=S)N1NS(=O)(=O)c1ccccc1,,inactive,inactive,inactive,,146% (active),,
C/C(=N\NC(=O)c1cc2ccccc2cc1O)c1ccc(C)o1,,,,inactive,114% (active),238% (active),264% (active),
COc1ccc(C(=O)CSc2nnc(NC(=O)C3CC(=O)N(c4cccc(OC)c4)C3)s2)cc1 (stereo not given),inactive,inactive,inactive,inactive,,,,
CCCCn1c(-c2csc3c2CCC(C)C3)n[nH]c1=S (stereo not given),,,,inactive,75.5% (active),145% (active),150% (active),
CCOc1ccc2[nH]c(=O)c(CN(CCN3CCCC3)C(=S)Nc3ccccc3OCC)cc2c1,,inactive,,inactive,,137% (active),164% (active),
S=C(N/N=C/c1ccccc1Cl)Nc1cccc(Cl)c1Cl,inactive,,,inactive,71% (active),,173% (active),
CC(C)(C)C(=O)NC1CC2CCCC(C1)N2C(=O)Nc1ccccc1 (stereo not given),inactive,inactive,inactive,inactive,,,,
FC(F)(F)c1cc(N2CCNCC2)c2ccccc2n1,inactive,inactive,inactive,inactive,,,,
OCCN1CCN(c2ncnc3c2sc2nc(N4CCOCC4)c4c(c23)CCC4)CC1,inactive,,inactive,inactive,19% (active),,,
CCCCCn1c(=O)c2ccccc2n2c(=S)[nH]nc12,,,,inactive,39% (active),152% (active),158% (active),
CCOc1ccccc1NC(=O)C1CCCN(S(=O)(=O)c2ccccc2)C1 (stereo not given),inactive,inactive,inactive,inactive,,,,
O=C(Nc1ccccc1F)C1C2C=CC3(O2)C1C(=O)N(c1cccnc1)C3C(=O)NC1CCCCC1 (stereo not given),inactive,inactive,inactive,inactive,,,,
c1ccc(-n2cnc3cc(NCc4cccs4)ccc32)cc1,inactive,inactive,inactive,inactive,,,,
COc1ccc(OC)c(/C=C2\SC(=S)N(NS(=O)(=O)c3ccc(C)cc3)C2=O)c1,,,,,102% (active),166% (active),240% (active),47.4% (active)
CCN1C(=O)/C(=C\C(=O)c2cccs2)c2cc(Br)ccc21,inactive,inactive,inactive,inactive,,,,
Cc1cccc(NC(=O)Nc2ccc(OCc3ccccc3)cc2)n1,inactive,inactive,inactive,inactive,,,,
Cc1ccc(-c2cc(-c3n[nH]c(=S)o3)c3ccccc3n2)cc1,,,,,260% (active),468% (active),512% (active),18.8% (active)
CC(C)n1c(=S)[nH]c2scc(-c3cccs3)c2c1=O,,,,inactive,200% (active),491% (active),465% (active),
COCCCNC(=O)CC(NS(=O)(=O)c1ccc(F)cc1)c1ccc(OC)cc1 (stereo not given),inactive,inactive,inactive,inactive,,,,
CC(=O)c1c(C)[nH]c(C(=O)OCc2nc3ccsc3c(=O)[nH]2)c1C,inactive,inactive,inactive,inactive,,,,

SMILES,outcome [1],outcome [2],outcome [3],outcome [4],potentiation [2],activation [1],potentiation [3],current potentiation [4]
C=CCC(=O)N1CCC(n2nccc2NC(=O)CCOc2ccccc2)CC1,inactive,inactive,inactive,inactive,,,,
Cc1ccc(C2=NOC(=O)/C2=C\C=C\c2ccccc2)cc1,inactive,inactive,inactive,inactive,,,,
CCCc1cc2c(=O)c(-c3ccccn3)c(C)oc2cc1O,inactive,inactive,inactive,inactive,,,,
Clc1ccc(C(c2ccccc2)N2CCNCC2)cc1 (stereo not given),inactive,inactive,inactive,inactive,,,,
CN(CC(=O)Nc1c(Cl)cccc1Cl)C(=O)c1n[nH]c2ccccc12,inactive,inactive,inactive,inactive,,,,
CCOC(=O)CSc1nc(C2CC2)cc(-c2ccc(F)cc2)c1C#N,,,,inactive,52% (active),166% (active),160% (active),
COCCN1CCCC(CNCc2cn(C)nc2-c2ccc(Oc3ccccc3)cc2)C1 (stereo not given),inactive,inactive,inactive,inactive,,,,
O=C(COC(=O)c1cc(NS(=O)(=O)c2cccs2)ccc1O)Nc1cc(Cl)ccc1Cl,inactive,inactive,inactive,inactive,,,,
Cc1cc(C(=O)CSc2nnc(N)s2)c(C)n1C1CC1,inactive,inactive,inactive,inactive,,,,
N=c1sccn1CC(=O)Nc1cc(Cl)ccc1Oc1ccccc1,inactive,inactive,inactive,inactive,,,,
C/C(=N\NC(=S)Nc1cccc(C)c1)c1ccco1,inactive,,,inactive,35% (active),,166% (active),
COc1ccccc1NC(=O)C(=O)NNC(=O)c1ccco1,,,,inactive,62.5% (active),240% (active),210% (active),
COc1cccc(NC(=O)NCC2CCN(Cc3ccc(F)cc3)CC2)c1,inactive,inactive,inactive,inactive,,,,
COc1ccc(OCC(=O)NNC(=O)c2cccs2)cc1,,,,inactive,47.5% (active),146% (active),168% (active),
C=CCN(c1ccccc1)S(=O)(=O)c1cccc(C(=O)Nc2cccc(C)n2)c1,,,,inactive,224% (active),290% (active),358% (active),
O=C(CCN1CCc2ccccc2CC1)c1ccc2c(c1)OCCO2,,,,inactive,38% (active),150% (active),176% (active),
O=C1c2cccc3cccc(c23)C(=O)N1c1cccc(O)c1,inactive,inactive,inactive,inactive,,,,
CC(C)(C)C1C/C(=C/c2ccccn2)C(=O)/C(=C/c2ccccn2)C1 (stereo not given),inactive,inactive,inactive,inactive,,,,
Cc1cccc(NC(=S)NNC(=O)c2csc3c2CCC(C)C3)c1 (stereo not given),,,,inactive,86% (active),193% (active),248% (active),
COc1cccc2sc(NNC(=O)C3COc4ccccc4O3)nc12 (stereo not given),inactive,inactive,inactive,inactive,,,,
